Experimental findings from ChEMBL document CHEMBL1132429, “Design and synthesis of lipophilic phosphoramidate d4T-MP prodrugs expressing high potency against HIV in cell culture: structural determinants for in vitro activity and QSAR” (J Med Chem, 1999) are described below.

The EC50 is the concentration that produces a half-maximal response. The CC50 is the concentration that lowers cell viability or growth by half. A higher CC50 goes with lower toxicity to the cells. The term logD denotes the decadic logarithm of the distribution of all forms, ionised or not, between an organic phase and buffer at a given pH. Higher therefore signals a more lipophilic compound.

Data set [1] deals with Human immunodeficiency virus 2. Description: Concentration required to protect CEM/0 cells against the cytopathicity of HIV-2 by 50%. Conditions: Human immunodeficiency virus 2, CCRF-CEM. Background: Protection from cytopathic effect is a common read-out in antiviral testing.
In data set [2] the test system is CCRF-CEM. Description: Cytostatic concentration required to inhibit CEM/0 cells proliferation by 50%. It counts as functional. To be noted: Homo sapiens.
Data set [3] concerns Human immunodeficiency virus 1. Description: Ratio CC50/EC50 for HIV-1 in CEM/0 cells. It counts as functional.
Data set [4] relates to Human immunodeficiency virus 2. Description: Concentration required to protect CEM/TK cells against the cytopathicity of HIV-2 by 50%. To be noted: Human immunodeficiency virus 2, CEM-TK(-).
The nature of data set [5]: Partition coefficient (logD7.0). It counts as physicochemical. Conditions: octanol/water, pH 7. Put shortly: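 Compound (2 μmol) was dissolved in 1-octanol (10 mL) and read by UV at 265 nm. Equal volumes of this solution and pH 7.0 phosphate buffer were stirred 5 min at 25 °C, then allowed to separate for 5 min. Octanol-phase absorbance at 265 nm was divided by that of the original octanol solution. Each experiment was done at least in triplicate.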

Data set [6] concerns Human immunodeficiency virus 1. Description: Concentration required to protect CEM/0 cells against the cytopathicity of HIV-1 by 50%. It counts as functional, organism-based. To be noted: Human immunodeficiency virus 1, CCRF-CEM. The method, boiled down:
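CEM/0 or CEM/TK⁻ cells at 250,000 cells/mL were infected with HIV-1 (~20 CCID₅₀/mL) or HIV-2 (~100 CCID₅₀/mL). Cells were mixed with an equal volume of diluted compound and incubated 4 days at 37 °C, then scored for giant cell formation. EC₅₀ is the concentration (μM) giving 50% inhibition of HIV-induced cytopathicity. Values are the mean of 2–4 independent experiments.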

SMILES strings stand for the structures.

For the compound `COC(=O)C(C)NP(=O)(OC[C@@H]1C=C[C@H](n2cc(C)c(=O)[nH]c2=O)O1)Oc1ccc(C#N)cc1` (stereo partly specified), the EC50 in data set [1] is 130 nM; in data set [4] it was 90 nM; in data set [6] it was 150 nM. For the same compound, in data set [2], the midpoint of cytotoxicity, the CC50, lay at 60 µM. Moreover, in data set [3], the Selectivity index is listed as 400. This compound registered a logD in data set [5] of 0.91.

For the compound `COC(=O)C(C)NP(=O)(OC[C@@H]1C=C[C@H](n2cc(C)c(=O)[nH]c2=O)O1)Oc1ccc(OC(F)(F)F)cc1` (stereo partly specified), the values for the EC50 in data set [1], in data set [4] and in data set [6] were 30 nM, 30 nM and 14 nM, respectively. This compound also returned a CC50 in data set [2] of 34 µM. In addition, in data set [3], the Selectivity index amounted to 2429. The compound further returned a logD in data set [5] of 1.86.

With `COC(=O)C(C)NP(=O)(OC[C@@H]1C=C[C@H](n2cc(C)c(=O)[nH]c2=O)O1)Oc1ccc(Br)cc1` (stereo partly specified) [STAMPIDINE], the EC50 in data set [1] amounted to 16 nM; in data set [4], 18 nM; in data set [6], 9 nM. In data set [2], this compound had a CC50 of 17 µM. Besides, in data set [3], the Selectivity index is listed as 1889. For the same compound, the logD in data set [5] amounted to 1.6.

As for `COC(=O)C(C)NP(=O)(OC[C@@H]1C=C[C@H](n2cc(C)c(=O)[nH]c2=O)O1)Oc1cccc(Br)c1` (stereo partly specified), the results for the EC50 in data set [1], in data set [4] and in data set [6] were 16 nM, 14 nM and 15 nM, respectively. The same compound displayed a CC50 in data set [2] of 13 µM. Besides, in data set [3], the Selectivity index amounted to 867. Besides, in data set [5], the pH-dependent lipophilicity (logD) worked out at 1.64.

As to `COC(=O)C(C)NP(=O)(OC[C@@H]1C=C[C@H](n2cc(C)c(=O)[nH]c2=O)O1)Oc1ccccc1` (stereo partly specified), the EC50 in data set [1], in data set [4] and in data set [6] was 75 nM throughout. In addition, the CC50 in data set [2] was above 100 µM. For the same compound, the Selectivity index in data set [3] is given as above 1333. In addition, the log distribution coefficient (logD) in data set [5] was 1.04.

On to `COC(=O)C(C)NP(=O)(OC[C@@H]1C=C[C@H](n2cc(C)c(=O)[nH]c2=O)O1)Oc1ccc(F)cc1` (stereo partly specified), for which the EC50 was 60 nM in data set [1], 22 nM in data set [4] and 53 nM in data set [6]. Besides, in data set [2], the CC50 came out at 26 µM. The Selectivity index in data set [3] is 490. Further, the logD in data set [5] stood at 1.1.

As for `COC(=O)C(C)NP(=O)(OC[C@@H]1C=C[C@H](n2cc(C)c(=O)[nH]c2=O)O1)Oc1ccc(C(F)(F)F)cc1` (stereo partly specified), the EC50 in data set [1] worked out at 10 nM; in data set [4], 18 nM; in data set [6] it was 10 nM. The same compound returned a 50% cytotoxic concentration (CC50) in data set [2] of 13 µM. Further, the Selectivity index in data set [3] is given as 1300. The compound further came in with a logD in data set [5] of 1.77.

Turning to `Cc1cn([C@H]2C=C[C@@H](CO)O2)c(=O)[nH]c1=O` [STAVUDINE], the EC50 in data set [1] is 770 nM; in data set [4] it was 33000 nM; in data set [6] it was 651 nM. Moreover, the Selectivity index in data set [3] stood at 267. Besides, the logD in data set [5] is -0.59.

As to `COC(=O)C(C)NP(=O)(OC[C@@H]1C=C[C@H](n2cc(C)c(=O)[nH]c2=O)O1)Oc1cccc(I)c1` (stereo partly specified), the EC50 in data set [1] worked out at 7 nM; in data set [4], 16 nM; in data set [6], 8 nM. The compound also displayed a CC50 in data set [2] of 25 µM. In addition, the Selectivity index in data set [3] came out at 3125. Moreover, the logD in data set [5] was determined as 1.78.

`COC(=O)C(C)NP(=O)(OC[C@@H]1C=C[C@H](n2cc(C)c(=O)[nH]c2=O)O1)Oc1cccc(F)c1` (stereo partly specified): the EC50 was found to be 35 nM in data set [1], 65 nM in data set [4] and 18 nM in data set [6]. Moreover, the CC50 in data set [2] worked out at 30 µM. In data set [3], the Selectivity index is recorded as 1667. This compound showed a logD in data set [5] of 1.08.

As for `COC(=O)c1ccc(OP(=O)(NC(C)C(=O)OC)OC[C@@H]2C=C[C@H](n3cc(C)c(=O)[nH]c3=O)O2)cc1` (stereo partly specified), the EC50 in data set [1] stood at 22 nM; in data set [4], 25 nM; in data set [6], 25 nM. Half-maximal cytotoxicity in data set [2] (CC50) was put at 31 µM. Further, the Selectivity index in data set [3] is 1240. In data set [5], this compound gave a logD of 1.01.

Turning to `COC(=O)C(C)NP(=O)(OC[C@@H]1C=C[C@H](n2cc(C)c(=O)[nH]c2=O)O1)Oc1ccc([N+](=O)[O-])cc1` (stereo partly specified), the EC50 was determined as 190 nM in data set [1], 90 nM in data set [4] and 130 nM in data set [6]. The compound also returned a CC50 in data set [2] of 73 µM. Also, in data set [3], the Selectivity index was 562. Further, the logD in data set [5] came to 0.9.

For `COC(=O)C(C)NP(=O)(OC[C@@H]1C=C[C@H](n2cc(C)c(=O)[nH]c2=O)O1)Oc1ccc(I)cc1` (stereo partly specified), the EC50 in data set [1] was 15 nM; in data set [4] it was 29 nM; in data set [6] it was 13 nM. The compound also displayed a CC50 in data set [2] of 15 µM. Moreover, the Selectivity index in data set [3] amounted to 1154. In data set [5], this compound gave a logD of 1.93.

In the case of `COC(=O)C(C)NP(=O)(OC[C@@H]1C=C[C@H](n2cc(C)c(=O)[nH]c2=O)O1)Oc1cccc(C(C)=O)c1` (stereo partly specified), the EC50 was 90 nM in data set [1], 45 nM in data set [4] and 80 nM in data set [6]. Further, in data set [2], half-maximal cytotoxicity (CC50) was put at 50 µM. Further, the Selectivity index in data set [3] is on record as 625. Also, in data set [5], the logD stood at 0.92.

For `COC(=O)C(C)NP(=O)(OC[C@@H]1C=C[C@H](n2cc(C)c(=O)[nH]c2=O)O1)Oc1ccc(OC)cc1` (stereo partly specified), the EC50 in data set [1] came out at 53 nM; in data set [4], 47 nM; in data set [6], 57 nM. In data set [2], the CC50 came out at 35 µM. The Selectivity index in data set [3] is recorded as 614. The same compound gave a logD in data set [5] of 1.09.

Turning to `COC(=O)C(C)NP(=O)(OC[C@@H]1C=C[C@H](n2cc(C)c(=O)[nH]c2=O)O1)Oc1ccc(Cl)c(Cl)c1` (stereo partly specified), the results for the EC50 in data set [1], in data set [4] and in data set [6] were 30 nM, 30 nM and 16 nM, respectively. The same compound gave a CC50 in data set [2] of 21 µM. The Selectivity index in data set [3] was found to be 1313. The logD in data set [5] is 2.15.

As for `COC(=O)C(C)NP(=O)(OC[C@@H]1C=C[C@H](n2cc(C)c(=O)[nH]c2=O)O1)Oc1cccc(C(F)(F)F)c1` (stereo partly specified), the EC50 in data set [1] was 13 nM; in data set [4] it was 5.4 nM; in data set [6] it was 13 nM. In addition, it took 14 µM to reach half-maximal cytotoxicity in data set [2] (CC50). The Selectivity index in data set [3] was determined as 1077. The compound also had a logD in data set [5] of 1.57.

For the compound `COC(=O)C(C)NP(=O)(OC[C@@H]1C=C[C@H](n2cc(C)c(=O)[nH]c2=O)O1)Oc1ccc(Cl)cc1` (stereo partly specified), the EC50 was 7 nM in data set [1], 6 nM in data set [4] and 5 nM in data set [6]. In data set [2], this compound had a CC50 of 11 µM. For the same compound, the Selectivity index in data set [3] came out at 2200. This compound also came in with a logD in data set [5] of 1.43.

Consider `COC(=O)C(C)NP(=O)(OC[C@@H]1C=C[C@H](n2cc(C)c(=O)[nH]c2=O)O1)Oc1cccc(Cl)c1` (stereo partly specified), for which the values for the EC50 in data set [1], in data set [4] and in data set [6] were 57 nM, 40 nM and 25 nM, respectively. This compound yielded a CC50 in data set [2] of 26 µM. In data set [3], the Selectivity index is given as 1040. Moreover, in data set [5], the pH-dependent lipophilicity (logD) turned out to be 1.42.

With `COC(=O)C(C)NP(=O)(OC[C@@H]1C=C[C@H](n2cc(C)c(=O)[nH]c2=O)O1)Oc1ccc(C(C)=O)cc1` (stereo partly specified), the EC50 is 100 nM in data set [1], 50 nM in data set [4] and 110 nM in data set [6]. The compound further yielded a CC50 in data set [2] of 40 µM. The Selectivity index in data set [3] worked out at 363. Also, in data set [5], the log distribution coefficient (logD) was 0.9.

`COC(=O)C(C)NP(=O)(OC[C@@H]1C=C[C@H](n2cc(C)c(=O)[nH]c2=O)O1)Oc1ccccc1Cl` (stereo partly specified): the EC50 in data set [1] worked out at 29 nM; in data set [4], 65 nM; in data set [6] it was 18 nM. Further, it took 47 µM to reach half-maximal cytotoxicity in data set [2] (CC50). Besides, in data set [3], the Selectivity index worked out at 2611. In addition, the logD in data set [5] turned out to be 1.37.

In the case of `COC(=O)C(C)NP(=O)(OC[C@@H]1C=C[C@H](n2cc(C)c(=O)[nH]c2=O)O1)Oc1ccc(C)cc1` (stereo partly specified), the EC50 in data set [1] was found to be 50 nM; in data set [4], 25 nM; in data set [6] it was 40 nM. The same compound gave a CC50 in data set [2] of 34 µM. Also, the Selectivity index in data set [3] amounted to 850. In addition, the logD in data set [5] was found to be 1.19.
